The target of test [1] is T1, Peroxisome proliferator-activated receptor gamma (Homo sapiens, UniProt P37231).
T1 sequence (P37231 whole entry): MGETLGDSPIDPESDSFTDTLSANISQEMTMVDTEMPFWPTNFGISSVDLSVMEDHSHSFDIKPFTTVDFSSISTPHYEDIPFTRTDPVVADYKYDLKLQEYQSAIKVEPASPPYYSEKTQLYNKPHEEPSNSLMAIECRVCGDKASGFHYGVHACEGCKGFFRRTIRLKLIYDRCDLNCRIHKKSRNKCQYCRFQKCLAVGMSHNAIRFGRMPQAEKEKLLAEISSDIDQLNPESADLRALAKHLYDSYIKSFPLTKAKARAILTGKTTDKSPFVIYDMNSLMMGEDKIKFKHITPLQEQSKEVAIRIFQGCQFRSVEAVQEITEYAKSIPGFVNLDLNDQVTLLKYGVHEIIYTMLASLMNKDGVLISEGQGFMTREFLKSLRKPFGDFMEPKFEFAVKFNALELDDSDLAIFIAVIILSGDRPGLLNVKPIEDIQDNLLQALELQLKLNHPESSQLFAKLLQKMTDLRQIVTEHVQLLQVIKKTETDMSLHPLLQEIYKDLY
Put plainly: Displacement of [3H]rosiglitazone from human PPARgamma ligand binding domain expressed in Escherichia coli BL21 after 12 hrs by liquid scintillation counting. In a few lines: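 His-tagged hPPARγ LBD purified on Co2+ affinity resin, preincubated 12 h at 4 °C with 40 nM [3H]rosiglitazone (50 Ci/mmol) in 10 mM Tris pH 8.0, 50 mM KCl, 10 mM DTT. Unlabeled ligand or DMSO vehicle added, then a further 12 h at 4 °C. Bound and free label separated on Sephadex G-25 and counted by scintillation. Results as % bound vs vehicle; Ki from concentration-dependent displacement.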
For orientation: In a radioligand displacement assay an active substance lowers the binding of a labelled ligand.

The subject of test [2] is Mus musculus. Put plainly: Antiinflammatory activity against carrageenan-induced air pouch inflammation in po dosed mouse assessed as inhibition of leukocyte infiltration administered 1 hr before carrageenan challenge measured after 6 hrs by hemocytometry relative to untreated control.

Molecules are shown by their SMILES.

One may read the Ki as the dissociation constant of the complex between target and ligand, obtained from inhibition or displacement. Read a low Ki as a stronger hold on the target. On to `O=C1S/C(=C\c2ccc(Cl)cc2Cl)C(=O)N1Cc1c(F)cccc1Cl`, for which the affinity in test [1], expressed as Ki, was 4 µM. The “inhibition (INH)” value in test [2] was 41.6%.
For the compound `O=C1S/C(=C\c2ccc3c(c2)Cc2ccccc2-3)C(=O)N1Cc1cccc(Cl)c1`, the “inhibition (INH)” value in test [2] was determined as 65.2%.
Same read-out and setting: the result for `COc1ccc(/C=C2\SC(=O)N(Cc3cccc(Cl)c3)C2=O)cc1` reads 42%; that for `COc1ccc(Br)cc1/C=C1\SC(=O)N(Cc2cccc(Cl)c2)C1=O`, 47.4%.
For `CS(=O)(=O)c1ccc(/C=C2\SC(=O)N(Cc3cccc(Cl)c3)C2=O)cc1`, in test [1], the inhibition constant Ki worked out at 43 µM. In addition, the “inhibition (INH)” value in test [2] was 63.9%.
For `CS(=O)(=O)c1ccc(/C=C2\SC(=O)N(Cc3ccccc3Br)C2=O)cc1` the same measures were 7.3 µM and 73.3%.
Take `COc1ccc(/C=C2\SC(=O)N(Cc3cccc(Cl)c3)C2=O)cc1Br`: in test [2], the “inhibition (INH)” value stood at 51.5%.
In the case of `O=C1S/C(=C\c2ccc(-c3ccccc3)cc2)C(=O)N1Cc1cccc(Cl)c1`, in test [1], affinity was put at a Ki of 43.6 µM. Besides, the “inhibition (INH)” value in test [2] was 67%.
As for `CN(CCOc1ccc(CC2SC(=O)NC2=O)cc1)c1ccccn1` (stereo not drawn) [ROSIGLITAZONE], the “inhibition (INH)” value in test [2] was determined as 72%.
